# CHO parental Ca = counter-screen: ATP calcium response change in parental CHO cells; parental CHO-K1, ATP-induced calcium, Fluo-8 fluorescence; hit rate 0.63% among 330,000; inhibition, % at 5.6 µM; AID 463079;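 active = inhibition above that plate's mean sample inhibition plus 3 SD, cut at about 26% in these data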;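 also: 0% = ATP-challenged DMSO wells and 100% = DMSO wells without ATP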
#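 Test system: parental CHO cells; detection: calcium-sensitive Fluo-8 fluorescence; evaluation: percent inhibition of calcium signal; also added: ATP as calcium-mobilizing challenge; repeats: one well per compound; control set: ATP-challenged DMSO wells low, unchallenged DMSO wells high; compound: single nominal dose of 5.6 µM per compound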
# TAAR1 agonist = human TAAR1 agonism; Q96RJ0; CHO RD-HGA16 TAAR1, Fluo-8 calcium fluorescence; vehicle wells 0%, saturating PEA agonist 100%; activation, % at 3 µM; hit rate 0.99% among 360,000; AID 624467;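 active = activation above the mean activation of all test compounds in the run plus 3 SD, cut at about 38% in these data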
#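 Test system: RD-HGA16 (CHO) cells co-expressing Gα16 and hTAAR1; dosing: one-point dosing at 3 µM (nominal); timing: 17-24 h seeding, 75 min 37 °C dye, 30 min RT; signal: kinetic Fluo-8 calcium fluorescence; read-out basis: % activation relative to PEA EC100 response; controls: DMSO and PEA EC100; replicates: n 1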
# OX1R antag-1 = antagonists of human orexin 1 receptor; inhibition, % at 5 µM; O43613; AID 434989; hit rate 0.43% among 330,000; CHO/OX1R cells, Fluo-8 calcium fluorescence, orexin A;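 active = inhibition above its plate's threshold, mean inhibition of all tested compounds on the plate plus 3 SD, cut at about 37% in these data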;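 also: 0% = orexin A challenge wells and 100% = SB-334867-A antagonist wells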
# Target sequence (O43613 whole entry, looked up): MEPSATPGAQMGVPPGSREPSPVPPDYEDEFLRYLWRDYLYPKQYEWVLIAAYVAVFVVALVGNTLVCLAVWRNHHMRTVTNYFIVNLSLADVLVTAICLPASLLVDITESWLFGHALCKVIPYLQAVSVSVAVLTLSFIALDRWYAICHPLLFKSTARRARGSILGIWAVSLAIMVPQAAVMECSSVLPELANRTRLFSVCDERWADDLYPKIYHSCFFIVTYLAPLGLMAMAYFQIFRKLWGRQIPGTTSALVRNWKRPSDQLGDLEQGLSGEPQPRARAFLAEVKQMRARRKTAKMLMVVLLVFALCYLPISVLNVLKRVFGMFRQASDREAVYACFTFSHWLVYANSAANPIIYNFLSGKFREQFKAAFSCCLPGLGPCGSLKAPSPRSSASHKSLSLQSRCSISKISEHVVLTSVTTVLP
# OX1R antag-2 = blocks the human orexin 1 receptor; O43613; OX1R-expressing cells, FRET antagonist read-out; hit rate 1.8% among 330,000; inhibition, % at 6.6 µM; in the data active = inhibition mostly above about 38%, no sharp cut-off; inactive = mostly below about 40%;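 also: 0% = agonist challenge alone and 100% = reference antagonist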
# GPR7 antag = antagonists of human GPR7 (neuropeptides B/W receptor 1); GPR7-expressing cells, fluorescence antagonist assay; inhibition, % at 4.4 µM; hit rate 1.1% among 290,000; in the data active = inhibition above about 16%, passing the limit was not always enough;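 also: cells stimulated with the agonist NPW; 0% = agonist with vehicle and 100% = vehicle without agonist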
# Target sequence (P48145 whole entry, looked up): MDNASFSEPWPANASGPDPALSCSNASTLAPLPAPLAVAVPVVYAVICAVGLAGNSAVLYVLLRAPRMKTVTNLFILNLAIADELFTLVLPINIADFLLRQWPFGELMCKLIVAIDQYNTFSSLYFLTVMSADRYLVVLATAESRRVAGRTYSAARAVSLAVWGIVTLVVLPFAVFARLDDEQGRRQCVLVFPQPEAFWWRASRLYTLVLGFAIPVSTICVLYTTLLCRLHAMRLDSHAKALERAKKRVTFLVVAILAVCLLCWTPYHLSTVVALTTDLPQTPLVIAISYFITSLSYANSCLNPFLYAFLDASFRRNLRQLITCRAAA
# TAAR1 antagonist = antagonists of human TAAR1; CHO RD-HGA16 TAAR1, Fluo-8 calcium fluorescence, antagonist; hit rate 1.5% among 360,000; AID 624466; Q96RJ0; inhibition, % at 3 µM;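 active = inhibition above a per-plate cutoff, the mean inhibition of test compounds on that plate plus 3 SD, cut at about 49% in these data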;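 also: 0% = DMSO plus EC80 beta-PEA response and 100% = DMSO alone without agonist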
#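 Test system – hTAAR1-expressing CHO RD-HGA16 cells, Gα16-coupled · Reagent – β-PEA at EC80 concentration, post-compound challenge · Compound dosing – 3 µM, single point · Timing – 140 s kinetic read after compound, 140 s after agonist · Detection – Fluo-8 intracellular calcium dye fluorescence, real-time kinetic reads · Control set – DMSO and EC80 PEA controls · Repeats – n of 1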
# nonsel antag count = nonselective antagonism, TAAR1 counter-screen | counterscreen cell line, calcium fluorescence, antagonist mode | AID 651780 | hit rate 77% among 2,400 | shares compounds with TAAR1 antagonist | inhibition, % at 3 µM; in the data active = inhibition above about 22%;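 also: CHO-Ga16 host cells stimulated with ATP at an EC80 level; 0% = agonist EC80 plus vehicle and 100% = vehicle without agonist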
# TAAR1 antag conf = human TAAR1 antagonism, confirmed | shares compounds with TAAR1 antagonist | TAAR1-expressing cells, fluorescence antagonist read-out | inhibition, % at 3 µM | hit rate 40% among 2,400; in the data active = inhibition above about 49%;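 also: CHO-Ga16 host cells challenged with agonist PEA near its EC80; 0% = agonist at EC80 plus vehicle and 100% = vehicle with no agonist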
# Ga16 nonsel ag = nonselective Ga16 agonist in TAAR1 antagonist counter-screen; shares compounds with TAAR1 antagonist; Ga16-expressing cells, calcium fluorescence, agonist counterscreen; activation, % at 3 µM; hit rate 18% among 2,400; AID 651953; in the data active = activation above about 12%;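 also: 0% = vehicle wells and 100% = saturating stimulus response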
# TAAR1 ag counter = TAAR1 agonism, antagonist counter-screen; shares compounds with TAAR1 antagonist; hTAAR1 cell line, fluorescence activation, agonist mode; hit rate 2% among 2,400; AID 651955; activation, % at 3 µM; in the data active = activation above about 37%;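 also: CHO cells stably expressing TAAR1 with calcium dye readout; 0% = DMSO vehicle and 100% = full agonist response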
# An asterisk follows results filed as active; x = not tested or not shown. Most compounds without a hit are left out; they make up all but 4.5% or so of the library.
SMILES,CHO parental Ca,TAAR1 agonist,OX1R antag-1,OX1R antag-2,GPR7 antag,TAAR1 antagonist,nonsel antag count,TAAR1 antag conf,Ga16 nonsel ag,TAAR1 ag counter
CCOC(=O)C1=C(C)NC(C)=C(C(=O)OCC)C1C(=O)OCC(=O)NCc1ccccc1,-21,7,-30,8,x,30,x,x,x,x
COc1ccc(-c2cc(C(=O)Nc3cccc(S(=O)(=O)NCc4ccco4)c3)c3ccccc3n2)cc1OC,0,15,-1,26,14,75*,37*,57*,9,7
CSc1nnc(-c2ccc(F)cc2)o1,-5,12,-3,14,-6,-2,x,x,x,x
O=C(OCC(=O)N(Cc1ccccc1)Cc1ccccc1)c1ccccc1NCCO,-3,8,-21,13,x,70*,35*,51*,7,4
COC(=O)[C@]12CCCCC=C1N(Cc1ccc3c(c1)OCO3)C(=O)[C@H](CC(=O)N1CCSCC1)C2,x,12,x,x,x,67*,26*,48,9,14
O=[N+]([O-])c1ccc2[nH]c(O)c(N=NC(=S)NCC3CCCO3)c2c1 (stereo not drawn),-2,-2,1,20,0,-7,x,x,x,x
COc1ccc(Cl)cc1Cn1c(C)c(C(=O)NCc2ccc3c(c2)OCCO3)sc1=O,x,7,x,x,x,56*,23*,39,7,7
Cc1nc(-c2ccc(F)cc2)c(CC(=O)N2CCN(S(=O)(=O)c3cccc(Cl)c3)CC2)s1,-29,4,-32,6,x,51*,25*,35,5,2
OC[C@@H]1CN(Cc2ccccc2)C[C@H](n2cnc3c(Nc4ccccc4)ncnc32)O1,x,9,x,x,x,7,x,x,x,x
Cc1cccn2cc(-c3cc4ccccc4oc3=O)nc12,1,0,1,10,-6,-19,x,x,x,x
CCN(C(=O)COC(=O)c1c(NC(C)=O)sc(C)c1C)c1c(N)n(Cc2ccccc2)c(=O)[nH]c1=O,x,0,x,x,x,0,x,x,x,x
COc1cc(-c2cc(C(=O)Nc3ccc(O)cc3)c3ccccc3n2)cc(OC)c1OC,4,13,-16,16,-8,58*,27*,46,8,11
COc1ccc2[nH]c(=O)c(CN(CC3CCCO3)C(=O)Nc3ccc(F)cc3)cc2c1 (stereo not drawn),x,24,x,x,0,81*,52*,66*,16*,12
CN1CCCCC(NC(=O)c2cccc([N+](=O)[O-])c2)C1=O (stereo not drawn),x,1,x,x,x,-14,x,x,x,x
COc1ccccc1OCCC(=O)NNC(=O)c1ccccc1F,-14,1,-15,1,x,103*,-7,-8,11,8
Oc1ccc(-c2csc(NCc3ccco3)n2)cc1,-13,-2,-19,21,-9,104*,-3,-2,0,-4
CCOC(=O)c1cc2c(=O)n3ccccc3nc2n(Cc2ccco2)c1=NC(=O)c1cccc(OC)c1,-15,9,-21,41,-1,56*,25*,33,4,2
CCOC(=O)N1CCN(C(=O)c2oc3ccc(S(=O)(=O)N4CCCCCC4)cc3c2C)CC1,-41,11,-32,-13,4,2,x,x,x,x
CCOC(=O)c1nn(-c2ccccc2F)c(-c2ccccc2)c1C(=O)c1ccccc1,-10,5,-9,4,-5,56*,10,33,9,11
CCS(=O)(=O)N1Cc2ccccc2CC1C(=O)Nc1nnc(SCc2ccc(F)cc2)s1 (stereo not drawn),-15,30,-5,6,-2,62*,32*,43,9,9
CC(C)(C)S(=O)(=O)N1C[C@@H]2C(=C(CCO)C[C@@H]3C(=O)N(c4ccccc4)C(=O)[C@@H]32)[C@H]1CCO,x,6,x,x,x,7,x,x,x,x
CC(=O)OCCCNc1cc(Sc2ccc(Cl)cc2)c2nonc2c1[N+](=O)[O-],2,3,16,9,-10,-11,x,x,x,x
COc1ccc(NC(=O)Cn2c(=O)oc3cc(S(=O)(=O)N4CCCC4)ccc32)cc1,9,4,0,2,-10,-13,x,x,x,x
CCN(c1ccccc1)S(=O)(=O)c1ccc(OC)c(NC(=O)Cc2ccc(F)cc2)c1,14,-1,26,-3,x,104*,8,3,2,0
CCCCn1c(N)c(N(CCOC)C(=O)CSc2nnc(C)n2-c2ccc(OC)cc2)c(=O)[nH]c1=O,-18,0,-18,7,x,3,x,x,x,x
SMILES,CHO parental Ca,TAAR1 agonist,OX1R antag-1,OX1R antag-2,GPR7 antag,TAAR1 antagonist,nonsel antag count,TAAR1 antag conf,Ga16 nonsel ag,TAAR1 ag counter
CCOC(=O)c1sc(NC(=O)c2cccc(S(=O)(=O)N(CC)CC)c2)cc1C,-22,11,-16,27,-1,61*,47*,63*,10,6
CCOc1ccc(NC(=O)c2ccc(NC(=O)c3ccc(CN4CCOCC4)cc3)cc2)cc1,-6,12,-3,8,-11,61*,29*,47,7,10
COc1cccc(NC(=O)c2cc(-c3ccc(C)o3)nc3ccccc23)c1,-9,7,-17,6,-7,55*,25*,42,7,5
Cc1cc(-c2ccccc2)n[nH]1,-20,1,-1,21,10,0,x,x,x,x
CCN(CC(=O)Nc1ccccc1OC)CC(=O)Nc1c(Cl)ccc(C)c1Cl,-13,12,-16,12,-1,58*,22*,40,8,8
CCN(CC)C1CCN(C(=O)c2ccc(OC3CCN(C(=O)CCOC)CC3)cc2)C1 (stereo not drawn),x,1,x,x,x,-10,x,x,x,x
Cc1cc(C)cc(C(O)c2ncc(-c3ccccc3)[nH]2)c1 (stereo not drawn),x,3,x,x,x,-16,x,x,x,x
N#Cc1c(N)[nH]c2ccc(Sc3ccccc3)cc12,x,25,x,x,x,54*,28*,41,12*,24
O=C(CSc1nnnn1-c1ccccc1)N1CCc2ccccc2C1,-21,3,-10,19,-8,13,x,x,x,x
O=C(Cc1ccc(Br)cc1)Nc1ccc(Cl)cc1,1,3,-19,41,-22,28,x,x,x,x

# Compound activity from PubChem.
